Source: PubChem (Broad Institute)
KDM4C inh: blocks human GASC-1 (KDM4C) demethylase activity; GST-KDM4C 2-372, H3K9me3 peptide, LANCE TR-FRET; inhibition, % at 12.5 µM; 0.15% of 96,000 active;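 active means mean replicate inhibition above about 25%, with at least 55% of replicates also reaching it, limit read from the data, passing the limit was not always enough; inconclusive means only one of those two conditions met; inactive means neither condition met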
Target sequence (Q9H3R0 2-372 limits assumed): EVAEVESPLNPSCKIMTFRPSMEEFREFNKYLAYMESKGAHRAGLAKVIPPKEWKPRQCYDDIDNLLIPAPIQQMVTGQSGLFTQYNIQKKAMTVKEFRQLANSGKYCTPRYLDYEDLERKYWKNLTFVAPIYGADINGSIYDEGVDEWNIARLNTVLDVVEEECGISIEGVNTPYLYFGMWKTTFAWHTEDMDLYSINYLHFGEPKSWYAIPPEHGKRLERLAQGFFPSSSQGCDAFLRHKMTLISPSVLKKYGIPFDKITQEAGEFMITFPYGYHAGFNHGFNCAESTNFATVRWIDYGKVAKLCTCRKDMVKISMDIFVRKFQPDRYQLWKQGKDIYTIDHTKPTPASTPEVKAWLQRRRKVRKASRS
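Material: GST-tagged GASC-1 (JMJD2C) catalytic fragment, aa 2-372 / Quantity: enzyme final amount 10 nM / Medium: HEPES buffer, pH 7.5, plus ascorbate / Doses: one test concentration per compound / Incubation: 30 min reaction, 60 min detection, RT / Measured by: LANCE TR-FRET / Read-out: inhibition from TR-FRET ratio decrease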
T cruzi growth: T. cruzi proliferation inhibition; inhibition, % at 8.34 µM; 5.9% of 77,000 active; T. cruzi beta-gal in NIH3T3, GalScreen luminescence, 90 h;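 active means mean inhibition above about 93%, with at least 55% of replicates each passing it, limit read from the data, passing the limit was not always enough; inconclusive means only one of those two conditions holds; inactive means neither condition holds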
Pf Dd2 inh: inhibitors of Plasmodium falciparum Dd2 growth | P. falciparum Dd2 growth, SYBR Green, 72 h; active compounds read low | activity change, % at 10 µM | 2.3% of 94,000 active; in the data active means activity change below about -80%; inconclusive means no clear call, values can overlap the other calls
IDH1 mut inh: inhibitors of human IDH1 R132H; O75874; IDH1 R132H reductase, diaphorase/resazurin fluorescence, 60 min; inhibition, % at 10 µM; 0.18% of 70,000 active; AID 624101; in the data active means inhibition above about 34%; inconclusive means no clear call, values can overlap the other calls; inactive means below about 11%
Large screens that a line does not name were inactive; ! = not active in a repeat. Shown are actives, neighbours in structure and some others; about 5.8% of the full set was active somewhere.

C[C@@H]1CN([C@H](C)CO)C(=O)c2cc(NC(=O)NC3CCCCC3)ccc2O[C@@H](C)CCCCO[C@@H]1CN(C)C(=O)Nc1ccccc1	Pf Dd2 inh -81.1 (no result: IDH1 mut inh)
N#Cc1cccc(-c2ccc(C3[C@@H]4CN(S(=O)(=O)c5ccc(F)cc5)C[C@H]3N4)cc2)c1 (stereo partly specified)	KDM4C inh 34! (no result: T cruzi growth, IDH1 mut inh)
C[C@@H]1CN([C@@H](C)CO)C(=O)Cc2cc(NC(=O)Cc3cn(C)c4ccccc34)ccc2O[C@H]1CN(C)Cc1ccc(Cl)c(Cl)c1	Pf Dd2 inh -81.7
Cc1ccccc1S(=O)(=O)N1[C@H](C#N)[C@@H](c2ccc(C#CC3CC3)cc2)[C@@H]1CO	Pf Dd2 inh -84.7 (no result: IDH1 mut inh)
C[C@H]1CN([C@@H](C)CO)C(=O)c2cccc(NC(=O)c3cnccn3)c2O[C@H]1CN(C)S(=O)(=O)c1ccccc1	none (no result: IDH1 mut inh)
COc1ccc(C#Cc2ccc([C@H]3[C@H]4CN(C(=O)Nc5ccccc5F)CC(=O)N4[C@H]3CO)cc2)cc1	none (no result: T cruzi growth, IDH1 mut inh)
C[C@@H]1CCCCO[C@@H](CN(C)S(=O)(=O)c2ccc(F)cc2)[C@H](C)CN([C@@H](C)CO)C(=O)c2cc(NC(=O)Nc3ccc4c(c3)OCO4)ccc2O1	none (no result: IDH1 mut inh)
CO[C@@H]1CN(C)C(=O)c2cc(NC(=O)c3nc4ccccc4s3)ccc2OC[C@@H](C)N(Cc2ccccc2)C[C@H]1C	Pf Dd2 inh -85.5 (no result: T cruzi growth)
C[C@H]1CN([C@@H](C)CO)C(=O)c2cc(C3=CCCCC3)cnc2O[C@H]1CN(C)C(=O)CN1CCOCC1	none (no result: T cruzi growth, IDH1 mut inh)
C[C@@H]1CN([C@H](C)CO)C(=O)c2c(c3ccccc3n2C)-c2ccccc2CO[C@H]1CN(C)C(=O)Cc1ccccc1	none (no result: KDM4C inh, T cruzi growth, IDH1 mut inh)
C[C@@H]1CN([C@@H](C)CO)C(=O)c2cccc(NC(=O)Nc3ccccc3)c2O[C@H]1CN(C)Cc1ccc(C(=O)Nc2ccccc2N)cc1	Pf Dd2 inh -87
c1cc(CN2[C@@H]3CNC[C@H]2C3c2ccc(-c3ccncc3)cc2)cc(-c2ccncc2)c1 (stereo partly specified)	none (no result: T cruzi growth, IDH1 mut inh)
COc1cccc(NC(=O)N(C)C[C@H]2Oc3ncc(C#Cc4ccc(F)cc4)cc3C(=O)N([C@H](C)CO)C[C@H]2C)c1	none (no result: IDH1 mut inh)
C[C@@H]1CN([C@@H](C)CO)C(=O)c2cccc(NC(=O)Nc3ccc(F)cc3)c2O[C@@H]1CN(C)Cc1ccc(C(=O)Nc2ccccc2N)cc1	Pf Dd2 inh -92.2 (no result: T cruzi growth)
COc1ccc(NC(=O)N(C)C[C@H]2OCCCC[C@@H](C)Oc3ccc(N(C)C)cc3C(=O)N([C@@H](C)CO)C[C@H]2C)cc1	Pf Dd2 inh -83 (no result: IDH1 mut inh)
C[C@H](CO)N1C[C@H](C)[C@@H](CN(C)Cc2ccncc2)Oc2c(NC(=O)c3nc4ccccc4s3)cccc2C1=O	IDH1 mut inh 35.4 (no result: T cruzi growth)
O=C(C[C@@H]1CC[C@@H]2[C@H](COC[C@H](O)CN2S(=O)(=O)c2ccccc2)O1)NCc1ccc(-c2ccccc2)cc1	none (no result: IDH1 mut inh)
C[C@@H]1CN([C@@H](C)CO)C(=O)c2cc(NS(=O)(=O)c3ccccc3)ccc2O[C@H]1CN(C)Cc1ccc(C(F)(F)F)cc1	none (no result: IDH1 mut inh)
CN(C)CC(=O)Nc1ccc2c(c1)[C@@H]1C[C@H](CC(=O)N3CCc4ccccc4C3)O[C@H](CO)[C@@H]1O2	none
CCS(=O)(=O)c1ccc2nc(SCC(=O)n3c4c(c5ccccc53)CCCC4)oc2c1	none (no result: KDM4C inh, T cruzi growth, Pf Dd2 inh)
COc1ccccc1NC(=O)N1CCCCN2[C@H](C1)[C@@H](c1ccc(-c3cccc(C)c3)cc1)[C@@H]2CO	none (no result: IDH1 mut inh)
C[C@@H]1CN([C@@H](C)CO)C(=O)c2c(c3ccccc3n2C)-c2ccccc2CO[C@H]1CN(C)C(=O)Nc1cccc(Cl)c1Cl	Pf Dd2 inh -94 (no result: T cruzi growth, IDH1 mut inh)
O=C(Cn1cnc2scc(-c3ccccc3)c2c1=O)Nc1cc(Cl)cc(Cl)c1	none (no result: KDM4C inh, T cruzi growth, Pf Dd2 inh)
N#C[C@@H]1[C@@H](c2ccc(C#Cc3ccccc3F)cc2)[C@H](CO)N1C(=O)c1cccnc1	none (no result: IDH1 mut inh)
OC[C@@H]1Nc2ccc(-c3cccc(F)c3)cc2[C@@H]2[C@H]1CCN2Cc1ccncc1	Pf Dd2 inh -91.6 (no result: T cruzi growth, IDH1 mut inh)
Cc1ccc(S(=O)(=O)N(C)C[C@H]2OCCCC[C@H](C)Oc3ccc(NC(=O)C4CCCCC4)cc3C(=O)N([C@H](C)CO)C[C@H]2C)cc1	Pf Dd2 inh -84.5
C[C@@H]1CN([C@H](C)CO)C(=O)c2cccc(NC(=O)Nc3ccc(F)cc3)c2O[C@@H]1CN(C)Cc1ccc(C(=O)Nc2ccccc2N)cc1	Pf Dd2 inh -89.2 (no result: T cruzi growth, IDH1 mut inh)
COc1ccc(C#Cc2ccc3c(c2)O[C@@H](CN(C)C(=O)Nc2cccc(OC)c2)[C@@H](C)CN([C@H](C)CO)S3(=O)=O)cc1	Pf Dd2 inh -89 (no result: IDH1 mut inh)
COc1ccc2c3c([nH]c2c1)[C@@H](CO)N(C(=O)CN(C)C)CC31CN(CC2CCCC2)C1	Pf Dd2 inh -86 (no result: T cruzi growth, IDH1 mut inh)
